Reference: ChEMBL document CHEMBL2417481, “Regioselective synthesis of 6-substituted-2-amino-5-bromo-4(3H)-pyrimidinones and evaluation of their antiviral activity” (Eur J Med Chem, 2013)

Test system: Vaccinia virus
Test: Antiviral activity against Vaccinia virus Lederle infected in human HEL cells assessed as reduction in virus-induced cytopathogenicity
Type: functional, organism-based
Settings: Orthopoxvirus vaccinia
Summary of the method: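 Confluent cell monolayers (Vero, HeLa, HEL or MDCK, as named in each line) were infected with 100 CCID50 of virus while exposed to a range of compound concentrations. Cytopathicity was scored once it was complete in untreated infected controls.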

Row | Compound | EC50
1 | Cc1cc(C)c(/C=C/c2nc(N)[nH]c(=O)c2Br)c(C)c1 | > 20 µM
2 | Nc1nc2c(ncn2COCCO)c(=O)[nH]1 [ACYCLOVIR] | > 250 µM
3 | Nc1nc(CC(O)c2ccccc2C(F)(F)F)c(Br)c(=O)[nH]1 (stereo not given) | > 100 µM
4 | Nc1nc(CCc2ccccc2)c(Br)c(=O)[nH]1 | > 100 µM
5 | CCCCc1nc(N)[nH]c(=O)c1Br | > 100 µM
6 | COc1ccc(/C=C/c2nc(N)[nH]c(=O)c2Br)cc1OC | > 100 µM
7 | Nc1nc(CC(O)c2ccc(Cl)cc2)c(Br)c(=O)[nH]1 (stereo not given) | > 100 µM
8 | CCCc1nc(N)[nH]c(=O)c1Br | > 100 µM
9 | CC(C)(O)Cc1nc(N)[nH]c(=O)c1Br | > 100 µM
10 | CCCCCc1nc(N)[nH]c(=O)c1Br | > 100 µM
